SMILES strings stand for the structures. pIC50: −log10 of the molar value. Activity calls are given as the source filed them. The rule behind the calls is not given here.

Experiment [1] concerns MDA-MB-231. Kind of experiment: Antiproliferative activity against human MDA-MB-231 cells at 0.04 to 25 ug/ml after 96 hrs by CellTiter 96 AQueous one solution cell proliferation assay.
Experiment [2] has as its system MDA-MB-435. Put plainly: Antiproliferative activity against human MDA-MB-435 cells at 0.04 to 25 ug/ml after 96 hrs by CellTiter 96 AQueous one solution cell proliferation assay.
For experiment [3], the system named is MDA-MB-435. Put plainly: Antiproliferative activity against human MDA-MB-435 cells assessed as viable cells at 1 ng/ml after 96 hrs by CellTiter 96 AQueous one solution cell proliferation assay relative to control. It is filed as functional. The settings on record: MDA-MB-435, 96 h, read-out: Activity.
For experiment [4], the system named is MDA-MB-435. Put plainly: Antiproliferative activity against human MDA-MB-435 cells after 96 hrs by CellTiter 96 AQueous one solution cell proliferation assay. It is filed as functional, cell-based. The settings on record: MDA-MB-435, 96 h. Summed up: (§1)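 Cells kept in RPMI 1640 with 10% FBS, penicillin (100 units/mL) and streptomycin (100 μg/mL) at 37 °C, 5% CO₂. Log-phase cells were trypsinized and seeded at 5000 per well, then left overnight. DMSO solutions were serially diluted and added at 25, 5.0, 1.0, 0.2 and 0.04 μg/mL for 96 h at 37 °C. Viability was read by absorbance as percent viable cells versus solvent control.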

The subject of experiment [5] is MDA-MB-231. Put plainly: Antiproliferative activity against human MDA-MB-231 cells after 96 hrs by CellTiter 96 AQueous one solution cell proliferation assay. It is filed as functional, cell-based. The conditions noted are these: MDA-MB-231, 96 h. Summed up:
as §1

In experiment [6] the test system is MDA-MB-435. Kind of experiment: Antiproliferative activity against human MDA-MB-435 cells at 25 ug/ml after 96 hrs by CellTiter 96 AQueous one solution cell proliferation assay.
For experiment [7], the system named is MDA-MB-231. Kind of experiment: Antiproliferative activity against human MDA-MB-231 cells at 25 ug/ml after 96 hrs by CellTiter 96 AQueous one solution cell proliferation assay.

For `CCCC[C@H]1CCCC[C@H](C)[C@@H](O)c2cc(O)c(c(O)c2)[C@@H](CCCC)CCCC[C@H](C)[C@@H](O[C@@H]2OC[C@@H](O)[C@@H](O)[C@H]2O)c2cc(O)c1c(O)c2`, the result in experiment [1] and in experiment [2] was Active.

Regarding `CC[C@]1(O)C[C@@H]2CN(CCc3c([nH]c4ccccc34)[C@@](C(=O)OC)(c3cc4c(cc3OC)N(C)[C@H]3[C@@](O)(C(=O)OC)[C@H](OC(C)=O)[C@]5(CC)C=CCN6CC[C@]43[C@@H]65)C2)C1` [VINBLASTINE], in experiment [3], the viability at 0.001 µg/mL came out at 49%.

As for `CCCC[C@H]1CCCC[C@H](C)[C@@H](OC(C)=O)c2cc(O)c(c(O)c2)[C@@H](CCCC)CCCC[C@H](C)[C@@H](OC(C)=O)c2cc(O)c1c(O)c2`, the result in experiment [1] and in experiment [2] was Active.

What is called pIC50 is the negative decadic logarithm of the IC50, by convention in mol/L. A lower pIC50 goes with a large IC50. In the case of `CCCC[C@H]1CCCC[C@H](C)Cc2cc(O)c(c(O)c2)[C@@H](CCCC)CCCC[C@H](C)[C@@H](O[C@@H]2OC[C@@H](O)[C@@H](O)[C@H]2O)c2cc(O)c1c(O)c2`, the pIC50 in experiment [4] is 5.89; in experiment [5], 5.92.

Take `CCCC[C@H]1CCCC[C@H](C)[C@@H](OC(C)=O)c2cc(O)c(c(O)c2)[C@@H](CCCC)CCCC[C@H](C)[C@@H](O[C@@H]2OC[C@@H](O)[C@@H](O)[C@H]2O)c2cc(O)c1c(O)c2`: the pIC50 in experiment [4] was 6.22; in experiment [5], 6.10.

In the case of `CCCCC(Cl)CCCC[C@H](C)[C@@H](O[C@@H]1OC[C@@H](O)[C@@H](O)[C@H]1O)c1cc(O)c([C@@H](CCCC)CCCC[C@H](C)[C@@H](OC(C)=O)c2cc(O)cc(O)c2)c(O)c1` (stereo partly drawn), the result in experiment [6] and in experiment [7] was inactive.

Regarding `CCCC[C@H]1CCCC[C@H](C)[C@@H](O[C@@H]2OC[C@@H](O)[C@@H](O)[C@H]2O)c2cc(O)c(c(O)c2)[C@@H](CCCC)CCCC[C@H](C)[C@@H](O[C@@H]2OC[C@@H](O)[C@@H](O)[C@H]2O)c2cc(O)c1c(O)c2`, the outcome in experiment [1] and in experiment [2] was Active.
